Series [1] addresses T1, Human immunodeficiency virus type 1 reverse transcriptase (Human immunodeficiency virus 1, UniProt Q72547). The series can be described thus: Tested for inhibition against HIV-1 RT (used (poly)rC-(oligo)dG as the template).
The target in series [2] is Human immunodeficiency virus type 1 reverse transcriptase (Human immunodeficiency virus 1) (UniProt Q72547). The experiment in a line: Cell culture inhibitor concentration required to inhibit the spread of HIV-1 strain III B infection in MT-4 human T-lymphoid cells. In kind it is functional, cell-based.
Series [3] is described as follows: Percent unbound determined for whole normal human plasma. In kind it is functional. The procedure, abridged: (§1)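 Compound from 1 mM DMSO stock added to pH 7.4 phosphate/NaCl buffer with human plasma (10-fold diluted plasma), initial compound 10 μM; triplicate aliquots centrifuged through filter tubes, filtrate analysed by HPLC.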
The nature of series [4]: Plasma equilibrium dissociation constant was determined. In kind it is functional, cell-free, Homo sapiens. The procedure, abridged: as §1
A short description of series [5]: Half life was determined. As to conditions: 0.1 N HCl in 90% ethanol. In kind it is ADME. The procedure, abridged: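 Acid hydrolysis: stock aliquot added to stirred ethanol/1 N HCl (8.9:1.0 mL) at 37 °C; aliquots withdrawn at intervals, quenched into pH 7.7 0.1 M MES buffer and analysed by HPLC.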
Series [6] deals with T1, Human immunodeficiency virus type 1 reverse transcriptase. The series can be described thus: Inhibition against HIV-1 RT (used (poly)rC-(oligo)dG as the template); not characterized.

Structures are written as SMILES.

The term IC50 denotes the concentration needed to halve the response being measured. For the molecule `Cc1nc(O)c(CCc2nc3ccccc3o2)cc1CO`, the IC50 in series [1] amounted to 3400 nM. Same read-out and setting: as for `Cc1[nH]c(=O)c(CCc2nc3ccccc3o2)cc1C(N)=O`, the figure is 41500 nM; as for `CCc1cc(CCc2nc3c(Cl)ccc(Cl)c3o2)c(=O)[nH]c1C`, 14 nM. In the case of `CCc1cc(/C=C/c2nc3ccccc3o2)c(O)nc1C`, it took 5900 nM to reach half-maximal inhibition in series [1] (IC50). As usually defined, the IC95 is the concentration at which the effect reaches the 95% level. A high value points to a need for much substance. One may read the Kd as a measure of binding affinity in units of concentration. The molecule `CCc1cc(CCc2nc3c(F)ccc(F)c3o2)c(O)nc1C` showed an IC95 in series [2] of 50 nM. The same molecule gave an Unbound in series [3] of 3%. Further, the midpoint of inhibition in series [1], the IC50, lay at 14 nM. Also, binding in series [4] was characterised by a dissociation constant (Kd) of 18200 nM. In series [1], `CCC1=C(C)NC(N)C(CCc2nc3ccccc3o2)=C1` (stereo not drawn) showed an IC50 of 100000 nM. On the same count and under the same terms, with `CCc1cc(CCc2nc3c(F)ccc(F)c3o2)c(=S)[nH]c1C` the figure was 15 nM; with `CCc1cc(CCc2ccccc2)c(=O)[nH]c1C`, 50000 nM; with `CCc1cc(CCc2nc3cc(F)ccc3o2)c(=O)[nH]c1C`, 1700 nM.

The molecule `CCc1cc(CCc2nc3cccc(F)c3o2)c(=S)[nH]c1C` registered an IC50 in series [1] of 43 nM. Against the preceding molecule, the IC50 is about 40-fold lower. Molecule `CCc1cc(CCCc2nc3ccccc3o2)c(O)nc1C` yielded an IC50 in series [1] of 16000 nM. This IC50 lies about 370-fold higher than the previous one.

`CCc1cc(/C=C\c2nc3ccccc3o2)c(=O)[nH]c1C`: in series [1], the IC50 worked out at 3000 nM.

In series [2], `CCc1cc(CCc2nc3cccc(Cl)c3o2)c(O)nc1C` registered an IC95 of 100 nM. This molecule also returned an Unbound in series [3] of 0.7%. The 50% inhibitory concentration (IC50) in series [1] stood at 39 nM. The molecule further yielded a Kd in series [4] of 4160 nM. In series [1], `CCc1cc(CCc2nc3cccc(Cl)c3o2)c(=S)[nH]c1C` yielded an IC50 of 29 nM.

In series [1], `CCc1cc(Cc2nc3ccccc3o2)c(O)nc1C` returned an IC50 of 45000 nM. `CCc1cc(CCc2nc3cccc(C)c3o2)c(=O)[nH]c1C` displayed an IC50 in series [1] of 40 nM. Still for that read-out and setting: with `CCc1cc(CCc2nc3c(Cl)cccc3o2)c(S)nc1C` the figure was 30 nM. The same measure, in the same setting: with `COCc1cc(CCc2nc3ccccc3o2)c(=O)[nH]c1C` the figure was 2100 nM; with `CCc1cc(S(=O)(=O)Cc2nc3c(Cl)ccc(Cl)c3o2)c(O)nc1C`, 205 nM; with `Cc1nc(O)c(CCc2nc3ccccc3o2)cc1C#N`, 310 nM. Same read-out and setting: with `CCc1cc(CCc2nc3ccc(F)cc3o2)c(O)nc1C` the figure was 442 nM.

`CCc1cc(CCc2nc3c(F)cccc3o2)c(S)nc1C`: in series [2], the IC95 turned out to be 100 nM. For the molecule `CCc1cc(CCc2nc3c(F)cccc3o2)c(O)nc1C`, the IC95 in series [2] came to 50 nM. The molecule further came in with an Unbound in series [3] of 4%. In addition, 15 nM corresponded to half-maximal inhibition in series [1] (IC50). In addition, binding in series [4] was characterised by a dissociation constant (Kd) of 24000 nM.

On to `CCc1cc(CCc2nc3c(F)cccc3o2)c(=S)[nH]c1C`, for which 13 nM corresponded to half-maximal inhibition in series [1] (IC50). Still for that read-out and setting: with `Cc1cc(CCc2nc3ccccc3o2)c(O)nc1C` the figure was 170 nM.

Usually half-life stands for how long it takes for the measured level to halve. Turning to `CCc1cc(NCc2nc3ccccc3o2)c(O)nc1C`, in series [5], the half-life was 35 min. Moreover, in series [2], it took 800 nM to reach the 95% level (IC95). In the case of `CCc1cc(OCc2nc3ccccc3o2)c(=O)[nH]c1C`, the half-life in series [5] worked out at 12 min. Further, half-maximal inhibition in series [1] (IC50) required 191 nM. `Cc1[nH]c(=O)c(CCc2nc3ccccc3o2)cc1C(C)C` yielded an IC50 in series [1] of 48 nM.

For `CCc1cc(CCc2nc3cccc(F)c3o2)c(O)nc1C`, the Unbound in series [3] was 1.4%. Besides, in series [1], the IC50 turned out to be 37 nM. Also, in series [4], the Kd turned out to be 8160 nM. In turn, `Cc1nc(O)c(CCc2nc3ccccc3o2)cc1N(C)C` yielded an IC50 in series [1] of 1850 nM. Take `CCc1cc(CCc2cc3ccccc3o2)c(O)nc1C`: 130 nM corresponded to half-maximal inhibition in series [1] (IC50). `CCc1cc(CCc2nc3c(Cl)ccc(Cl)c3o2)c(S)nc1C` registered an IC95 in series [2] of 100 nM. Also, in series [1], the concentration for half-maximal inhibition (IC50) amounted to 30 nM. Regarding `CCc1cc(CCC2=NC3CCCCC3O2)c(=O)[nH]c1C` (stereo not drawn), in series [1], half-maximal inhibition (IC50) required 58 nM.

Take `CCc1cc(CCc2nc3c(C)ccc(C)c3o2)c(S)nc1C`: the 95% effect concentration (IC95) in series [2] turned out to be 200 nM.

`Cc1nc(O)c(CCc2nc3ccccc3o2)cc1-c1ccccc1` returned an IC50 in series [1] of 1100 nM. `CCc1cc(OCc2nc3c(Cl)ccc(Cl)c3o2)c(=O)[nH]c1C`: the half-life in series [5] stood at 11 min. Further, in series [1], the IC50 was 88 nM. Turning to `CCc1cc(CCc2nc3ccccc3o2)c(S)nc1C`, the 95% effect concentration (IC95) in series [2] is 200 nM. 24 nM corresponded to half-maximal inhibition in series [1] (IC50). In series [2], `CCc1cc(SCc2nc3c(Cl)ccc(Cl)c3o2)c(O)nc1C` registered a 95% effect concentration (IC95) of 50 nM. In the case of `CCc1cc(NCC(=O)Nc2c(O)cc(Cl)cc2Cl)c(O)nc1C`, in series [1], the IC50 was above 300000 nM. Consider `CCc1cc(NCC(=O)Nc2ccccc2O)c(O)nc1C`, for which the IC50 entry in series [6] was “not characterized”. Turning to `CCc1cc(CCc2nc3ccc(C)cc3o2)c(=O)[nH]c1C`, the half-inhibitory concentration (IC50) in series [1] worked out at 172 nM. In turn, `CCc1cc(CCc2nc3cccc(Cl)c3o2)c(S)nc1C` gave an IC95 in series [2] of 200 nM. In turn, `Cc1cc(CCc2nc3c(Cl)ccc(Cl)c3o2)c(=O)[nH]c1C` came in with an IC50 in series [1] of 97 nM. Molecule `CCc1cc(CCc2nc3c(F)ccc(F)c3o2)c(S)nc1C` returned a 95% effect concentration (IC95) in series [2] of 200 nM. In turn, `CCc1cc([S+]([O-])Cc2nc3c(Cl)ccc(Cl)c3o2)c(O)nc1C` (stereo not drawn) yielded an IC50 in series [1] of 1400 nM. Still for that read-out and setting: as for `CCc1cc(CCc2ccc3ccccc3n2)c(O)nc1C`, the figure is 2450 nM. With `CCc1cc(CCc2nc3c(Cl)cccc3o2)c(O)nc1C`, the IC95 in series [2] is 100 nM. The same molecule gave an Unbound in series [3] of 3%. It took 62 nM to reach half-maximal inhibition in series [1] (IC50). Besides, binding in series [4] was put at a Kd of 17600 nM. As to `CCc1cc(CCc2nc3cccc(F)c3o2)c(S)nc1C`, the IC95 in series [2] is 200 nM. Molecule `CCc1cc(OCc2nc3c(Cl)ccc(Cl)c3o2)c(O)nc1C` registered an IC95 in series [2] of 200 nM. Consider `CCCc1cc(CCc2nc3ccccc3o2)c(O)nc1C`, for which the IC50 in series [1] is 83 nM. Same read-out and setting: with `CCc1cc(CCc2cc3cnccc3o2)c(O)nc1C` the figure was 13500 nM; with `CCc1cc(CCC(=O)Nc2c(O)cc(Cl)cc2Cl)c(O)nc1C`, above 300000 nM. `CCc1cc(CCc2nc3c(C)ccc(C)c3o2)c(=O)[nH]c1C` showed an IC50 in series [1] of 28 nM. In turn, `CCc1cc(CCc2ccccn2)c(O)nc1C` returned an IC50 in series [1] of 260000 nM. This IC50 lies about 9300-fold higher than the previous one. Still for that read-out and setting: as for `CCCc1cc(CCc2nc3c(Cl)ccc(Cl)c3o2)c(=O)[nH]c1C`, the figure is 34 nM. Molecule `CCc1cc(CCc2nc3c(C)cccc3o2)c(O)nc1C` registered an IC95 in series [2] of 100 nM. In series [3], this molecule yielded an Unbound of 0.4%. Besides, the affinity in series [4], expressed as Kd, was 2450 nM. `CCc1cc(CNc2nc3ccccc3o2)c(O)nc1C` displayed an IC95 in series [2] of 10000 nM. In series [1], this molecule yielded an IC50 of 1250 nM. On to `CCc1cc(CCc2nc3c(C)ccc(C)c3o2)c(O)nc1C`, for which the IC95 in series [2] is 300 nM. In series [3], this molecule registered an Unbound of 0.2%. The same molecule came in with a Kd in series [4] of 1210 nM. Take `CCc1cc(CCc2ccc3ccccc3c2)c(=O)[nH]c1C`: the IC50 in series [1] was 8400 nM. The same measure, in the same setting: as for `CCc1c[nH]c(=O)c(CCc2nc3ccccc3o2)c1`, the figure is 177 nM. Regarding `CCc1cc(CCc2nc3ccccc3o2)c(O)nc1C`, the half-life in series [5] was found to be 218 min. The molecule further gave an IC95 in series [2] of 100 nM. The same molecule gave an Unbound in series [3] of 4%. In addition, in series [1], the IC50 was 23 nM. Besides, the Kd in series [4] came out at 21600 nM.

The molecule `CCc1cc(CCc2nc3c(Cl)ccc(Cl)c3o2)c(O)nc1C` gave a 95% effect concentration (IC95) in series [2] of 50 nM. Also, the Unbound in series [3] is given as 0.1%. Besides, in series [4], binding was put at a Kd of 760 nM.

Regarding `CCc1cc(CCC(=O)Nc2ccccc2O)c(=O)[nH]c1C`, the half-maximal inhibitory concentration (IC50) in series [1] was 5400 nM. With `CCc1cc(OCC(=O)Nc2ccccc2O)c(O)nc1C`, the IC50 result in series [6] is reported as “not characterized”. In turn, `CCc1cc(NCc2nc3c(Cl)ccc(Cl)c3o2)c(O)nc1C` [L-697661] gave a half-life in series [5] of 17 min. Besides, the 95% effect level in series [2] (IC95) was put at 100 nM. Besides, in series [3], the Unbound was 0.4%. Also, the 50% inhibitory concentration (IC50) in series [1] is 20 nM.

With `CCc1cc(CCc2nc3c(C)ccc(C)c3o2)c(=S)[nH]c1C`, it took 52 nM to reach half-maximal inhibition in series [1] (IC50). `CCc1cc(SCc2nc3c(Cl)ccc(Cl)c3o2)c(=O)[nH]c1C`: in series [5], the half-life is 34 min. The molecule also displayed an IC50 in series [1] of 11 nM.

In the case of `CCc1cc(CCc2ncc(-c3ccccc3)o2)c(O)nc1C`, the IC50 in series [1] was found to be 385 nM. This lies in the sub-micromolar range. On the same count and under the same terms, as for `CCc1cc(CCc2nc3c(C)cccc3o2)c(=O)[nH]c1C`, the figure is 33 nM.

For the origin of these results see ChEMBL document CHEMBL1126643, “Synthesis and evaluation of 2-pyridinone derivatives as HIV-1-specific reverse transcriptase inhibitors. 4. 3-[2-(Benzoxazol-2-yl)ethyl]-5-ethyl-6-methylpyridin-2(1H)-one and analogues” (J Med Chem, 1993).
